Experimental data from different studies.
Compare with care: the assays were run in different laboratories.
Effect on: cell growth or viability

COc1ccc(NC(=O)c2c(Nc3ccccc3)sc(C#N)c2NC(=O)CNc2ccc([N+](=O)[O-])cc2)cc1 — viability (HepG2; SRB; 1 µM, 48 h): 68.4%
CCCCCCCCCCCCNC(=O)NCCCC[C@H](NS(C)(=O)=O)C(=O)N[C@H](C)C(=O)N[C@@H](CCCNC(=N)N)C(N)=O — EC50 (HEK-293T; MTT; 72 h): 28.6 to 38 µM
COc1cc(N2CCC(N3CCN(C)CC3)CC2)ccc1Nc1ncc(Cl)c(Nc2ccccc2P(C)(C)=O)n1 — GI50 (NCI-H292; ATP luminescence; 72 h): 2.76 µM
CCOC(=O)c1ccc(-n2c(C)cc(/C=C/c3ccc(OC)cc3)c(C#N)c2=O)cc1 — viability (HepG2; MTT; 1.56 µM, 24 h): 100%
COc1ccc(NC(=O)c2c(Nc3ccccc3)sc(C#N)c2NC(=O)CNc2ccc(OC)c(OC)c2)cc1 — viability (HepG2; SRB; 1 µM, 48 h): 83.7%
Cc1cc(Nc2ccc(C(=O)N/N=C/C3CCCCC3)cc2)c2cccc(O)c2n1 — inhibition (Huh-7; MTT; 20 µM): 41.1%
COc1cc([C@@H]2c3cc4c(cc3[C@@H](O[C@@H]3O[C@@H]5CO[C@@H](C)O[C@H]5[C@H](O)[C@H]3O)[C@H]3COC(=O)[C@H]23)OCO4)cc(OC)c1O — IC50 (CCD-18Co; MTS; 24 h): 48.4 µM
COc1ccc(NC(=O)c2c(Nc3ccccc3)sc(C(=O)NN=Cc3ccccc3)c2NC(C)=O)cc1 — viability (HepG2; SRB; 10 µM, 48 h): 65.3%
CC(C)C[C@H](NC(=O)[C@H](Cc1ccccc1)NC(=O)c1cnccn1)B(O)O — IC50 (HEC-1B; ATP luminescence): 0.0096 µM
CCOCc1sc(NCc2ncccn2)nc1-c1ccccn1 — CC50 (Huh-7): > 40 µM
Cc1cc(Nc2ccc(C(=O)N/N=C/c3ccc(C)s3)cc2)c2cccc(O)c2n1 — inhibition (Huh-7; MTT; 20 µM): 43.3%
CCCCCCCCCCCCNC(=S)NCCCC[C@H](NS(C)(=O)=O)C(=O)N[C@@H](C)C(=O)N[C@@H](CCCNC(=N)N)C(N)=O — EC50 (HEK-293T; MTT; 72 h): ~100 µM
COc1ccc(NC(=O)c2c(Nc3ccccc3)sc(C(=O)NN=Cc3ccc(OC)c(O)c3)c2NC(C)=O)cc1 — viability (HepG2; SRB; 0.1 µM, 48 h): 63.7%
CCOC(=O)c1ccc(-n2c(C)cc(/C=C/c3ccc(OCC)cc3)c(C#N)c2=O)cc1 — viability (HepG2; MTT; 3.125 µM, 24 h): 100%
CCOC(=O)Cc1sc(NCc2ncccn2)nc1-c1ccccn1 — CC50 (Huh-7): > 40 µM
C[C@@H](NC(=O)[C@H](CCCCNC(=O)C(F)(F)F)NS(C)(=O)=O)C(=O)N[C@@H](CCCNC(=N)N)C(N)=O — EC50 (HEK-293T; MTT; 72 h): 3.68 to 46.1 µM
Cc1cc(Nc2ccc(C(=O)N/N=C/c3nc4ccccc4[nH]3)cc2)c2cccc(O)c2n1 — inhibition (Huh-7; MTT; 20 µM): 33%
CCOC(=O)c1ccc(-n2c(C)cc(C)c(C#N)c2=O)cc1 — viability (HepG2; MTT; 50 µM, 24 h): 51.2%
Cc1c(NC(=O)c2ccc(C(C)(C)C)cc2)cccc1-c1cn(C)c(=O)c(Nc2ccc(C(=O)N3CCOCC3)cc2)n1 — GI50 (Ramos; 48 h): > 10 µM
COc1cc(Nc2nccc(-c3cnn4nc(OC)ccc34)n2)cc(C(F)(F)F)c1 — IC50 (HEC-1B; ATP luminescence): > 3 µM
Cc1cccc(/C=N/NC(=O)c2ccc(Nc3cc(C)nc4c(O)cccc34)cc2)n1 — inhibition (Huh-7; MTT; 20 µM): 53.1%
CCOC(=O)c1ccc(NC(=O)C2=C3C(=Nc4ccccc43)NC2=O)cc1 — viability (HepG2; MTT; 6.25 µM, 24 h): 90.2%
COc1ccc(NC(=O)c2c(Nc3ccccc3)sc(C#N)c2NC(=O)CNc2ccccc2Cl)cc1 — viability (HepG2; SRB; 100 µM, 48 h): 90.3%
Cc1cc(Nc2ccc(C(=O)N/N=C/c3ccc[nH]3)cc2)c2cccc(O)c2n1 — inhibition (Huh-7; MTT; 20 µM): 68.3%
COc1ccc(NC(=O)c2c(Nc3ccccc3)sc(C(=O)NN=Cc3ccc(C)cc3)c2NC(C)=O)cc1 — viability (HepG2; SRB; 0.1 µM, 48 h): 89.2%
Cc1cc(Nc2ccc(C(=O)N/N=C/c3cccc(Oc4ccccc4)c3)cc2)c2cccc(O)c2n1 — inhibition (Huh-7; MTT; 20 µM): 61%
COc1ccc(NC(=O)c2c(Nc3ccccc3)sc(C#N)c2NC(=O)CNc2ccc(C)cc2)cc1 — viability (HepG2; SRB; 10 nM, 48 h): 88.3%
C=CC(=O)Nc1cc(-n2c(=O)ccc3cnc4ccc(-c5ccc(NS(C)(=O)=O)cc5)cc4c32)ccc1C — GI50 (Ramos; 48 h): 1.8 µM
Cc1ccc(/C=N/NC(=O)c2ccc(Nc3cc(C)nc4c(O)cccc34)cc2)cc1 — inhibition (Huh-7; MTT; 20 µM): 62.5%
COc1ccc(NC(=O)c2c(Nc3ccccc3)sc(C#N)c2NC(=O)CNc2ccccc2[N+](=O)[O-])cc1 — viability (HepG2; SRB; 10 µM, 48 h): 84.6%
